Compound activity: PubChem BioAssay, Johns Hopkins Ion Channel Center
Shown are actives, neighbours in structure and some others; about 2.3% of the full set was active somewhere.
TRPC6 act = mouse TRPC6 channel activators, primary screen, cell-based, HEK293, membrane potential dye. HEK293-TRPC6 membrane potential dye fluorescence; stronger effect = higher value. B-score at 10 µM. AID 2550, 2010. 310,000 tested, 0.13% active;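 active = B-score of the integrated fluorescence ratio above library mean plus 3 SD, and starting fluorescence ratio within library mean plus 5 SD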;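 also: higher score means more depolarization so channel activation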
Target sequence (Q61143 whole entry, looked up): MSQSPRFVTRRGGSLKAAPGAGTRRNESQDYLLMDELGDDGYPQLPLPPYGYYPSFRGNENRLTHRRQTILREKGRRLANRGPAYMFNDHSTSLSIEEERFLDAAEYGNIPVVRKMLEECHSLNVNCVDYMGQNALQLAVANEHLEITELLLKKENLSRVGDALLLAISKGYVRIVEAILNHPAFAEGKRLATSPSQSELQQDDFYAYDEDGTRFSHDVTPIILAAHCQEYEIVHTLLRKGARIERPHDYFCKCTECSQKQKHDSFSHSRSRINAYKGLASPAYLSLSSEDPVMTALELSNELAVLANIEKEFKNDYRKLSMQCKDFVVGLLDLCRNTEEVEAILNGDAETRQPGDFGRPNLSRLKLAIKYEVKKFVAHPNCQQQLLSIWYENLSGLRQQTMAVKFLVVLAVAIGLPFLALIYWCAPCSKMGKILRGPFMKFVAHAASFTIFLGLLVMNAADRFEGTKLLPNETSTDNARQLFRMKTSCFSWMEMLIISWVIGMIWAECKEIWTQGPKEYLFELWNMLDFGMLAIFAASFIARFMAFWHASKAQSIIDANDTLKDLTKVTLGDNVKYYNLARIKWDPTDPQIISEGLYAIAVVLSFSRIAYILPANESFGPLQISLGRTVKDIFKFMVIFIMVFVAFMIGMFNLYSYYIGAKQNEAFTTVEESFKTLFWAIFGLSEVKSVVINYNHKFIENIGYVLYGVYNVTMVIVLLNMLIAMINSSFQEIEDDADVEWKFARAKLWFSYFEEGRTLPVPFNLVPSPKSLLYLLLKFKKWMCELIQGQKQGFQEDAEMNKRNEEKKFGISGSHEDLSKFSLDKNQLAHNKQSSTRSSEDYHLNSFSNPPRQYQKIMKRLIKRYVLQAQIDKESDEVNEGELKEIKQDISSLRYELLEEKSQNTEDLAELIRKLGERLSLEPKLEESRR
TRPC4 potent = positive allosteric modulators of TRPC4, primary screen, cell-based, mouse TRPC4beta, HEK293 mu-opioid, Fluo-4 calcium | Short transient receptor potential channel 4 (Mus musculus), Q9QUQ5 | DAMGO EC20, Fluo-4 Ca2+ flux; stronger effect = higher value | B-score at 10 µM | 310,000 tested, 0.42% active | AID 2227, 2009;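 active = B-score of calcium response area above 5 SD of library B-scores, with initial fluorescence ratio within 5 SD of library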;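 also: B-score of integrated fluorescence ratio over time as area under calcium response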
TRPC6 inhibitor = mouse TRPC6 channel inhibitors, primary screen, cell-based, HEK293, membrane potential dye; Short transient receptor potential channel 6 (Mus musculus), Q61143; ACh-evoked depolarization; stronger effect = lower value; B-score at 10 µM; 310,000 tested, 1.1% active;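 active = B-score under library mean minus 3 SD, initial fluorescence not abnormally high, positive integrated signal ratio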;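 also: B-score derived from integrated fluorescence ratio over the kinetic read; more negative B-score means stronger inhibition of depolarization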
TRPC4 agonist = activators of mouse TRPC4 channel, primary screen, Fluo4 calcium, HEK293 TRPC4beta/mu-opioid cells; B-score at 10 µM; Fluo4 calcium fluorescence; stronger effect = higher value; AID 2237, 2010; Short transient receptor potential channel 4 (Mus musculus), Q9QUQ5; 310,000 tested, 0.49% active;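 active = B-score above 5 SD of library B-scores, and initial fluorescence ratio not above library mean plus 5 SD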;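 also: positive B-score marks a calcium rise read as TRPC4 activation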
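system = HEK293 cells stably co-expressing mouse TRPC4beta and mu-opioid receptor | schedule = Fluo4 dye loading 45 min at room temperature, 110 s recording | measure = B-scored integrated calcium fluorescence ratio | signal = Fluo4 calcium-sensitive dye fluorescence, kinetic, 1 Hz baseline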
TRPC4 inh = inhibitors of mouse TRPC4 channel, primary screen, Fluo4 calcium, HEK293 TRPC4beta/mu-opioid cells; Short transient receptor potential channel 4 (Mus musculus), Q9QUQ5; DAMGO-evoked Fluo4 calcium flux; stronger effect = lower value; B-score at 10 µM; 300,000 tested, 0.39% active;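 active = B-score over 3 SD under the library average, no early fluorescence shift, positive overall ratio signal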
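Assay system – HEK293 line stably carrying TRPC4beta and mu-opioid receptor · Doses – single dose · Detection – Fluo4 calcium-dye fluorescence, kinetic read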
An asterisk follows results filed as active; i = inactive.

SMILES | TRPC6 act | TRPC4 potent | TRPC6 inhibitor | TRPC4 agonist | TRPC4 inh
CC(=O)Nc1cccc(C(=O)OCC(=O)NNC(=O)c2ccc([N+](=O)[O-])cc2)c1 | i | i | i | i | i
CCC(C(=O)NC1CCCCCC1)c1ccccc1 (centres undefined) | i | i | i | i | i
NC(=O)C[n+]1cccc2ccccc21 | i | i | i | i | i
Cc1sc2ncn(CC(=O)N3CCN(c4ccccn4)CC3)c(=O)c2c1S(=O)(=O)N1CCCCC1 | i | i | i | i | i
CC(C)C1CC(CCNCc2ccc3c(c2)OCO3)(c2ccccc2)CCO1 (centres undefined) | i | i | i | 122* | i
CN(CCc1ccccn1)C(=O)Nc1ccc(F)cc1 | i | i | i | 63* | i
CC1(C)CC(NC(=O)c2ccncc2)CC(C)(C)N1O | i | i | i | 79* | i
Fc1ccc(Nc2ncnc3sc4c(c23)CCC4)cc1F | i | i | i | i | i
CCOc1ccc(CN2CCN(c3cc(C)nc4c5c(C)cc(C)nc5nn34)CC2)cc1 | i | i | i | 50* | i
COc1ccc(OC)c(Nc2c3c(nc4ccccc24)CCC3)c1 | i | i | i | i | -5*
CCc1ccc(C(=O)N2CCCN(C)CC2)s1 | i | i | i | i | i
CC1(C)CC(=O)C(C=NCCc2ccccn2)=C(O)C1 | i | i | i | 50* | i
COc1ccc(C(=O)C2CCCN(Cc3cn(C)nc3-c3ccccc3)C2)cc1F (centres undefined) | i | i | i | i | i
N=c1c2c3c(sc2ncn1CCN1CCOCC1)CCCCC3 | i | i | i | i | i
O=C(Nc1ccc(N2CCCC2)cc1)c1ccc(Cl)cc1Cl | i | i | i | i | i
CCN(C(=O)c1ccco1)c1nnc(-c2cccnc2)s1 | i | i | i | i | i
O=C(Nc1ccnn1C1CCN(C(=O)CCc2ccc(F)cc2)CC1)C1CCOC1 (centres undefined) | i | i | i | i | i
Nc1c2c(nc3ccc(Br)cc13)N(C1CCCCC1)CC2 | 18* | i | -7.4* | i | i
CCc1cc(=O)oc2cc(OC(C)C(=O)NCc3ccccn3)ccc12 (centres undefined) | i | i | i | i | i
Cc1cc(-c2cn3ccccc3n2)c(C)n1-c1ccccc1 | i | i | i | i | -7*
Clc1ccc2c(c1)-c1nnc(Br)n1-c1ccccc1S2 | i | i | i | i | -6*
COc1ccc(C2NC(=O)NC(O)(C(F)(F)F)C2C(=O)c2ccccc2)cc1OC (centres undefined) | i | i | i | i | i
CC1CC(C)CN(CCCNS(=O)(=O)c2ccc3c(c2)oc(=O)n3C)C1 (centres undefined) | i | i | i | 49* | i
O=C(O)c1cn(-c2ccccc2)nc1-c1cccnc1 | i | i | i | i | i
CC(=O)n1cc([C@H]2C=C(C(N)=O)O[C@@H](OCc3ccc(CO)cc3)C2)c2ccccc21 | i | i | i | 51* | i
SMILES | TRPC6 act | TRPC4 potent | TRPC6 inhibitor | TRPC4 agonist | TRPC4 inh
COc1cc(-c2n[nH]c(=S)n2/N=C/c2cccn2C)cc(OC)c1OC | i | i | i | 52* | i
NCCCCCCNS(=O)(=O)c1cccc2c(Cl)cccc12 | i | i | i | 95* | i
Cc1ccc(Cn2c(=O)cc(C(=O)O)c3ccccc32)cc1 | i | i | i | i | i
COc1ccc(Br)cc1CNC(C)c1ccccc1 (centres undefined) | i | i | i | i | -6*
Cc1ccc(NC(=O)CSc2nc(=O)n(CCCN3CCOCC3)c3c2CCCC3)c(C)c1 | i | i | i | i | i
Cc1ccc(NC2CCCN(C(=O)c3cnc4ccccn4c3=O)C2)cc1C (centres undefined) | i | i | i | i | i
COc1ccc(CCN(C)Cc2ccc(C(=O)Nc3ccccc3)cc2)cc1OC | i | i | i | i | i
CC(=O)Nc1sc2c(c1C(N)=O)CCCC2 | i | i | i | i | i
CCC(C)CCN1C(Nc2ccccc2)=NC[C@@H]1C (some centres undefined) | i | i | i | i | i
Cc1cc(C)n(C(=O)CNC(=O)c2ccc(Cl)cc2Cl)n1 | i | i | i | i | i
C#CCCOC(=O)N1C2=NC(C(=O)OC)=C(C(=O)OC)[C@@H]3N(Cc4ccccc4)c4ccccc4[C@]23C[C@H]1C(=O)OC | i | 10* | i | i | i
C(=N\N(Cc1ccccc1)c1ccccc1)/c1cccnc1 | i | i | i | i | -6*
Cc1ccc(C)c(-n2cc(CNCCc3cnccn3)c(-c3ccccc3)n2)c1 | i | i | i | 108* | i
Cc1ccccc1NC(=S)NCC(c1cccnc1)N(C)C (centres undefined) | i | i | i | 136* | i
CCOc1ccc(NS(=O)(=O)c2ccc(C(=O)NCc3ccccn3)cc2)cc1 | i | i | i | 44* | i
COc1cccc(N2CCN(c3ccc4nnc(CCC(=O)Nc5ccc(OC)c(OC)c5)n4n3)CC2)c1 | i | i | i | i | i
S=C(NC1CCCC1)N1CCN(C/C=C/c2ccccc2)CC1 | i | i | i | i | i
O=C(NC(c1ccccc1)c1cc(Cl)c2cccnc2c1O)c1cccnc1 (centres undefined) | i | i | -5.8* | i | i
C/C(=N/Nc1ccnc2cc(Cl)ccc12)c1ccc(N)cc1 | i | i | i | 63* | i
COC(=O)c1cc(NC(=O)c2c(F)c(F)c(F)c(F)c2F)cc(C(=O)OC)c1 | i | i | i | i | i
Cc1cc(C)c(C)c(S(=O)(=O)NCc2ccco2)c1C | i | 26* | i | i | i
Cc1cc(Nc2cccc(O)c2)c2ccccc2n1 | i | i | i | i | -5*
O=C(C=C1NCCN1)c1ccccc1 | i | i | i | i | i
S=C(NCCc1ccccc1)Nc1ccc(N2CCCCC2)cc1 | i | i | i | i | i
